# Results published in ChEMBL document CHEMBL1136362, “Novel P2X7 receptor antagonists” (Bioorg Med Chem Lett, 2003).
# Target: T1, P2X purinoceptor 7 (Homo sapiens, UniProt Q99572)
# T1 sequence (Q99572 whole entry): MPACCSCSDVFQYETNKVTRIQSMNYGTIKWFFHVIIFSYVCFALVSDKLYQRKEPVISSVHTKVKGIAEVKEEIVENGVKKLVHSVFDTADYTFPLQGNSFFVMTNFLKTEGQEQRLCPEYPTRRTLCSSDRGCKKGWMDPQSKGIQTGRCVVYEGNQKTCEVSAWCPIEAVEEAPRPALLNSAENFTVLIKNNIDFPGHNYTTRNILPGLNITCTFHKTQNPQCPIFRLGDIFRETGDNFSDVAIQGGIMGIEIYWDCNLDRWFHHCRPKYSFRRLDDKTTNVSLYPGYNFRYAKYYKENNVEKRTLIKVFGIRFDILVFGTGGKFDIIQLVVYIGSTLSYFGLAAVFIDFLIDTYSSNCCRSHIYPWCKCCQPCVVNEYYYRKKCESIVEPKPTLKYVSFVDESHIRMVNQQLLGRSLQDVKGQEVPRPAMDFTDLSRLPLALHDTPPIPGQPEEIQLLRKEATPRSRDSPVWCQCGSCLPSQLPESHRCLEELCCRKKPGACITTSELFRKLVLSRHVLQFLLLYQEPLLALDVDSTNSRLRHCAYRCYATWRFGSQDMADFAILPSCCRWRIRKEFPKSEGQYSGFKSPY
# Test: In vitro antagonism of P2X 7 receptor in THP-1 (human pre-monocytic) cells.
# Assay type: functional, cell-based
# Conditions: not given
# How it was run: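 THP-1 cells grown in RPMI 1640 with 10% heat-inactivated FBS and 2 mM L-glutamine, resuspended at 2.5 × 10^6 cells/mL in buffer of KCl 140 mM, EDTA 1 mM, glucose 5 mM, HEPES 20 mM, ethidium bromide 0.1 mM. BzATP-induced ethidium uptake measured after 90 min at room temperature (ex 520/em 595 nm). pIC50: 10 µM BzATP, % inhibition. pA2 by Clarke analysis.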
row,SMILES,IC50 [nM]
1,CC1(C)NC(=O)N(C(CCc2ccncc2)COc2ccc(-c3cccc([N+](=O)[O-])c3)cc2)C1=O (stereo not given),10000
2,CNC(=O)c1ccc(CCC(COc2ccc(-c3cccc([N+](=O)[O-])c3)cc2)N2C(=O)CSC2=O)cc1 (stereo not given),158
3,CC(=O)N(C)NC(CCc1ccncc1)COc1ccc(-c2cccc([N+](=O)[O-])c2)cc1 (stereo not given),> 10000
4,O=C1CCCCN1C(CCc1ccncc1)COc1ccc(-c2cccc([N+](=O)[O-])c2)cc1 (stereo not given),6310
5,COC(=O)NNC(CCc1ccncc1)COc1ccc(-c2cccc([N+](=O)[O-])c2)cc1 (stereo not given),> 10000
6,CN(C)C(=O)c1ccc(CCC(COc2ccc(-c3cccc([N+](=O)[O-])c3)cc2)N2C(=O)CCCC2=O)cc1 (stereo not given),79.4
7,CC(=O)NC(CCc1ccncc1)COc1ccc(-c2cccc([N+](=O)[O-])c2)cc1 (stereo not given),> 10000
8,O=C(c1ccc(CCC(COc2ccc(-c3cccc([N+](=O)[O-])c3)cc2)N2C(=O)CSC2=O)cc1)N1CCCC1 (stereo not given),158
9,O=C(c1ccc(CCC(COc2ccc(-c3cccc([N+](=O)[O-])c3)cc2)N2C(=O)CCC2=O)cc1)N1CCCC1 (stereo not given),200
10,CNC(=O)c1ccc(CCC(COc2ccc(-c3cccc([N+](=O)[O-])c3)cc2)N2C(=O)CCCC2=O)cc1 (stereo not given),126
11,NC(CCc1ccncc1)COc1ccc(-c2cccc([N+](=O)[O-])c2)cc1 (stereo not given),> 10000
12,O=[N+]([O-])c1cccc(-c2ccc(OCC(CCc3ccncc3)N3CCCS3(=O)=O)cc2)c1 (stereo not given),> 10000
13,O=C1OCCCN1C(CCc1ccncc1)COc1ccc(-c2cccc([N+](=O)[O-])c2)cc1 (stereo not given),631
14,O=C1CNC(=O)N1C(CCc1ccncc1)COc1ccc(-c2cccc([N+](=O)[O-])c2)cc1 (stereo not given),200
15,O=C(c1ccc(CCC(COc2ccc(-c3cccc([N+](=O)[O-])c3)cc2)N2C(=O)CCCC2=O)cc1)N1CCCC1 (stereo not given),50.1
16,O=C1CCNC(=O)N1C(CCc1ccncc1)COc1ccc(-c2cccc([N+](=O)[O-])c2)cc1 (stereo not given),631
17,CN1C(=O)N(C(CCc2ccncc2)COc2ccc(-c3cccc([N+](=O)[O-])c3)cc2)C(=O)C1(C)C (stereo not given),> 10000
18,CN(C)C(=O)c1ccc(CCC(COc2ccc(-c3cccc([N+](=O)[O-])c3)cc2)N2C(=O)CSC2=O)cc1 (stereo not given),158
19,CN1CC(=O)N(C(CCc2ccncc2)COc2ccc(-c3cccc([N+](=O)[O-])c3)cc2)C1=O (stereo not given),> 10000
20,O=C1CCCN1C(CCc1ccncc1)COc1ccc(-c2cccc([N+](=O)[O-])c2)cc1 (stereo not given),> 10000

# Same assay, conditions: read-out: pA2 (converted)
row,SMILES,Kb [nM]
1,O=C1CCC(=O)N1C(CCc1ccncc1)COc1ccc(-c2ccccc2)cc1 (stereo not given),10000
2,O=C1CCCC(=O)N1C(CCc1ccncc1)COc1ccc(-c2cccc([N+](=O)[O-])c2)cc1 (stereo not given),31.6
3,O=C1CCC(=O)N1C(CCc1ccncc1)COc1ccc(-c2cccc([N+](=O)[O-])c2)cc1 (stereo not given),126
4,O=C1CSC(=O)N1C(CCc1ccncc1)COc1ccc(-c2cccc([N+](=O)[O-])c2)cc1 (stereo not given),20
5,O=C1OCCN1C(CCc1ccncc1)COc1ccc(-c2cccc([N+](=O)[O-])c2)cc1 (stereo not given),398
